Results on three compounds are retold here after ChEMBL document CHEMBL1134346, “Labeling and evaluation of N-[11C]methylated quinoline-2-carboxamides as potential radioligands for visualization of peripheral benzodiazepine receptors” (J Med Chem, 2001).

Molecules are shown by their SMILES.

Holding throughout (format): ADME, organism-based
The species entered for series [1] is Rattus norvegicus. In words: Tissue (spleen) distribution in Albino male CD rats after 90 minutes expressed as percent of injected dose per gram of organ. The following applies: in vivo, 1.5 h.
For series [2], the species on record is Rattus norvegicus. In words: Tissue (cerebellum) distribution in Albino male CD rats after 30 minutes expressed as percent of injected dose per gram of organ. Conditions: in vivo, 0.5 h. In outline: (§1)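 Radioligand given in saline into tail vein of male albino CD rats (225-250 g); 100-200 µCi per animal, 1-2 Ci/µmol at injection depending on radioligand. Three rats per time point were decapitated under light ether anaesthesia. Blood, plasma, brain regions and washed organs were weighed and gamma-counted. Uptake is %I.D./g tissue, mean ± SD.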

For series [3], the species on record is Rattus norvegicus. In words: Tissue (kidney) distribution in Albino male CD rats after 15 minutes expressed as percent of injected dose per gram of organ. The following applies: in vivo, 0.25 h. The method in brief: as §1
Series [4] is filed under the species Rattus norvegicus. In words: Tissue (adrenal gland) concentration of radioactivity at 30 min post-injection into Albino male CD rats with vehicle. Conditions: in vivo, 0.5 h. The method in brief: (§2)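 Separate groups of five rats received tail-vein PK 11195 (1.4-1.6 mg; 5 mg/kg) in 30 µL DMSO:EtOH 1:1, or vehicle alone, immediately before iv radioligand (90-170 µCi in saline, 0.9-1 Ci/µmol). Rats were decapitated at 30 min and tissues gamma-counted; values are %I.D./g.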

Series [5] is filed under the species Rattus norvegicus. In words: Tissue (blood) concentration of radioactivity at 30 min post-injection into Albino male CD rats with vehicle. The following applies: in vivo, 0.5 h. In outline: as §2
The species named for series [6] is Rattus norvegicus. In words: Tissue (lung) distribution in Albino male CD rats after 15 minutes expressed as percent of injected dose per gram of organ. The following applies: in vivo, 0.25 h. In outline:
(§3)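 Male albino CD rats (225-250 g) received the 11C-labelled radioligand in saline by tail-vein injection. Three rats per time point were decapitated under light ether anaesthesia at 5, 15, 30, 60 or 90 min. Blood was collected heparinized and plasma separated by centrifugation. The pituitary was dissected from the brain. Lung, liver (three-lobe pieces) and right deltoid muscle were sampled, washed in cold saline, gamma-counted and weighed. Results are %I.D./g.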

Series [7] is filed under the species Rattus norvegicus. In words: Tissue (heart) concentration of radioactivity at 30 min post-injection into Albino male CD rats with vehicle. Conditions: in vivo, 0.5 h. The method in brief:
as §2

The species entered for series [8] is Rattus norvegicus. In words: Tissue (cerebellum) distribution in Albino male CD rats after 15 minutes expressed as percent of injected dose per gram of organ. The following applies: in vivo, 0.25 h. In outline:
as §1

For series [9], the species on record is Rattus norvegicus. In words: Tissue (muscle) distribution in Albino male CD rats after 15 minutes expressed as percent of injected dose per gram of organ. Conditions: in vivo, 0.25 h. The method in brief:
as §3

The species entered for series [10] is Rattus norvegicus. In words: Tissue (blood) distribution in Albino male CD rats after 5 minutes expressed as percent of injected dose per gram of organ. The following applies: in vivo. The method in brief: as §1
The species entered for series [11] is Rattus norvegicus. In words: Tissue (Muscle) distribution in Albino male CD rats after 15 minutes expressed as percent of injected dose per gram of organ. Conditions: in vivo, 0.25 h. In outline:
as §1

The species named for series [12] is Rattus norvegicus. In words: Tissue (blood) concentration of radioactivity at 30 min post-injection into Albino male CD rats with vehicle. Conditions: in vivo, 0.5 h. The method in brief: as §2

As to `CCC(C)N(C)C(=O)c1nc2ccccc2c(-c2ccccc2F)c1C` (stereo not given), the I.D./g in series [1] turned out to be 0.71%; in series [2], 0.09%; in series [3], 0.73%; in series [4], 1.79%; in [5] it was 0.04%; in series [6], 2.25%. Besides, the I.D./g in series [7] is on record as 0.35%; in series [8], 0.11%; in series [9], 0.13%; in series [10], 0.11%.

With `Cc1c(C(=O)N(C)Cc2ccccc2)nc2ccccc2c1-c1ccccc1`, the I.D./g in [11] was 0.25%; in series [1], 1.56%; in series [2], 0.12%; in series [3], 1.17%; in [4], 0.62%; in series [12] it was 0.01%. Moreover, the I.D./g in [6] amounted to 3.32%; in series [7], 0.35%; in series [8], 0.2%; in series [10] it was 0.2%.

On to `CCC(C)N(C)C(=O)c1nc2ccccc2c(-c2ccccc2)c1C` (stereo not given), for which the I.D./g in series [1] turned out to be 1.06%; in series [2], 0.09%; in series [3] it was 0.6%; in [4] it was 1.6%; in [5], 0.03%; in [6] it was 2.01%. Besides, the I.D./g in series [7] was 0.77%; in series [8], 0.08%; in series [9], 0.14%; in series [10], 0.13%.
